# DTT redox prof = compounds producing H2O2 with reducing agent – biochemical, NIH compound library profiling, artefact control for MLSCN library redox annotation, primary screen; DTT-dependent redox cycling H2O2, phenol red/HRP absorbance; 100% = 100 µM peroxide control, 0% = buffer; activation, % at 10 µM; 0.03% of 200,000 active;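 active means activation of at least 50% relative to the plate's high and low controls in the primary single-dose screen; inactive means activation below 50%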;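 further: compound incubated with DTT at 0.8 mM final as the reducing agent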
# FLuc stim CS = FLuc activators, initial screening, artefact control for FLuc-dependent activation tests, biochemical, ATPlite luminescence. Luciferin 4-monooxygenase (Photinus pyralis), P08659. ATPlite luciferase biochemical, 10 min; 0 = ATP-free wells, 1 = DMSO control. activation factor at 10 µM. 200,000 tested, under 10 active. AID 1027, 2008;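 active means luciferase activation factor, scaled between plate controls, of at least 2 with compound at 10 µM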
#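 test system = cell-free luciferase reagent | medium = PBS as buffer for the ATP substrate | dosing = test compounds dosed from 2 mM stocks in 100% DMSO | incubation = 10 min at ambient temperature | detection = luminescence measurement of luciferase light output | benchmarks = low control with PBS replacing ATP, high control enzyme plus ATP without compound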
# Measles CPE = compounds protecting cells from measles virus cytopathic effect, primary screen, measles RdRp inhibitor project, single point, MLSMR library, absorbance. 1.5% of 140,000 active. AID 841, 2007. Measles virus-infected cells, CPE protection. protection (pct of control), % at 4 µM; in the data active means protection mostly above about 24%, no sharp cut-off; inactive means mostly below about 26%
# ABCG2 inh = ABCG2 efflux pump inhibitors, primary screen, multiplex with ABCB1, IgMXP3 cells, flow cytometry | Broad substrate specificity ATP-binding cassette transporter ABCG2 (Homo sapiens), Q9UNQ0 | AID 1325, 2008 | 0.1% of 190,000 active | JC-1 efflux | inhibition, % at 6.6 µM;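 active means inhibition above 80%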;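 further: 0% = DMSO and 100% = nicardipine control wells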
#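 material = IgMXP3 (ABCG2) plus far-red-tagged CCRF-Adr (ABCB1) cells | amount = 3 million cells/mL, equal mix of both lines | also added = JC-1 transporter substrate | dosing = one concentration, 6.6 µM final | schedule = 10 min at 25 °C | measured by = flow cytometric JC-1 green MFI at 530 nm | read-out basis = percent efflux inhibition, scaled nicardipine 100% to DMSO 0%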
# ABCB1 inh = ABCB1 efflux pump inhibitors, primary screen, cell-based, multiplex, flow cytometry, ABCG2 counter-screen. ATP-dependent translocase ABCB1 (Homo sapiens), P08183. CCRF-Adr cells, JC-1 efflux. AID 1326, 2008. inhibition, % at 6.6 µM. 0.067% of 190,000 active; in the data active means inhibition above about 40%;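 further: 0% = vehicle and 100% = reference inhibitor; higher value means more JC-1 retained so stronger ABCB1 efflux block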
# FLuc inh counter = firefly luciferase enzyme inhibitors, primary screen, artefact control for luciferase-based inhibitor screens, biochemical, luminescence, ATPLite | Luciferin 4-monooxygenase (Photinus pyralis), P08659 | 10 min | inhibition, % at 10 µM | 1.5% of 200,000 active | AID 1006, 2008;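 active means inhibition above about 50% when tested at 10 µM, limit read from the data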
# ABCB1 confirm = ABCB1 efflux pump inhibitors, confirmation, cell-based, single point, ABCG2 counter-screen | inhibition, % at 6.6 µM | 7% of 270 active | shares compounds with ABCG2 inh | CCRF-Adr cells, JC-1 efflux, flow cytometry;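 active means inhibition of pump activity above 50%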;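 further: 0% = DMSO and 100% = nicardipine full pump inhibition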
# ABCG2 confirm = ABCG2 efflux pump inhibitors, confirmation, single point, IgMXP3 cells, ABCB1 counter-screen paired; shares compounds with ABCG2 inh; JC-1 efflux, flow cytometry; inhibition, % at 6.6 µM; 6% of 270 active; AID 1453, 2008;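 active means inhibition above 50%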;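 further: 0% = DMSO wells and 100% = nicardipine pump inhibitor wells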
# IgMXP3 autofluor = compound autofluorescence in ABCG2-expressing IgMXP3 cells, confirmation, artefact control for ABC transporter inhibitor project, cell-based, 488/530 nm, flow cytometry | compound autofluorescence 488/530 nm; hits give high values | fluorescence at 6.6 µM | 30% of 270 active | shares compounds with ABCG2 inh | AID 1480, 2009;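 active means fluorescence in ABCG2-expressing cells above the plate's control-well mean plus 3 SD, cut at about 15 in these data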;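 further: median cell fluorescence with compound minus that of DMSO-treated control cells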
# CCRF autofluor = compound autofluorescence in ABCB1-expressing CCRF-Adr cells, confirmation, artefact control for ABC transporter inhibitor project, cell-based, 488/530 nm, flow cytometry; shares compounds with ABCG2 inh; compound autofluorescence 488/530 nm; hits give high values; fluorescence at 6.6 µM; 30% of 270 active; AID 1483, 2009;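 active means fluorescence beyond the plate control mean plus 3 SD, with a fluorescence-to-maximum score over 2, cut at about 25 in these data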
# * = called active by the depositor; x = no result shown; + = active, no number. Only some compounds are listed: those with a hit (about 2.7% of all), similar ones and a draw of the others.
SMILES,DTT redox prof,FLuc stim CS,Measles CPE,ABCG2 inh,ABCB1 inh,FLuc inh counter,ABCB1 confirm,ABCG2 confirm,IgMXP3 autofluor,CCRF autofluor
COc1ccc(CN2C(=O)c3ccccc3C2=O)cc1C(=O)Nc1ccccc1N1CCOCC1,0.4,1,x,38.8,43.2*,-2.4,71.6*,43.4,1.36,12.2
CC(C)N(C(=O)CSc1nnc(Cn2nnc3ccccc32)n1C)C(C)C,0.5,1,6.7,3.1,0.2,-2.2,x,x,x,x
CCN(CC)c1ccc(/C=c2/sc3nnc(-c4ccccc4C)n3c2=O)cc1,2.7,1.1,12.2,63.9,77.0*,-5.5,24.5,13.3,139*,249*
CCCCCn1c(CN2CCN(Cc3ccccc3)CC2)nc2c1c(=O)n(C)c(=O)n2C,-1.0,1,6.6,27.9,56.5*,-1.9,22.8,14.0,0.81,-2.39
O=C(/C=C/c1cccc([N+](=O)[O-])c1)Nc1cccc(NC(=O)c2cccs2)c1,-0.1,1,6.4,+,+,-0.6,12.6,31.2,-0.59,0.66
CCOCCCNc1nc2c(C)cccn2c(=O)c1/C=C1\SC(=S)N(CC(C)C)C1=O,6.7,1.1,17.4,141.0*,48.4*,-9.3,7.3,40.3,43.8*,211*
Cc1c(C(=O)Nc2cccc(Cl)c2)c2ccccn2c1CCc1ccncc1,0.4,1,2.3,98.7*,66.2*,-0.2,55.8*,42.0,-1.54,-3.74
Cc1cc(-c2sccc2Br)nc(-n2cccc2)n1,-0.3,1.1,x,92.3*,1.3,-5.1,1.3,33.1,-1.94,-4.74
CCOc1ccc(OCc2cccc(C(=O)N/N=C/c3cccnc3)c2)cc1,0.1,0.5,20.8,86.6*,1.5,46.7,-1.8,21.6,4.21,3.16
COc1cc(Cl)c(C)cc1NC(=O)CSc1cc(Cl)ccc1Cl,1.0,1.1,3.3,-2.1,-0.5,-9.4,x,x,x,x
CCC(=Nc1ccccc1)C1=C(O)CC(C)(C)CC1=O,-0.8,1,x,-1.1,-0.7,-1.1,x,x,x,x
NS(=O)(=O)c1cc(C(=O)OCC(=O)NC2CC2)ccc1Cl,1.2,1.1,19.4,-4.9,-0.5,-5.9,x,x,x,x
S=c1[nH]nc(-c2ccc3ccccc3n2)n1-c1ccc2ncccc2c1,-0.7,1,2.0,63.5,0.4,2.7,6.2,10.7,31.6*,20.2
Cc1ccn2c(C(=O)N/N=C/c3ccc(CNC(=O)C(=O)Nc4ccc(C)c(C)c4)o3)c(C)nc2c1,-0.2,0.8,1.5,0.0,0.2,22.6,x,x,x,x
COc1cc(N(C)C)c([N+](=O)[O-])cc1C(=O)N1CCN(Cc2ccccc2)CC1,-0.7,1,x,4.4,1.4,-1.5,x,x,x,x
N#C/C(=C\c1ccc2c(c1)OCCO2)C(=O)NC1CCCCC1,0.3,0.9,11.1,10.2,0.0,9.3,x,x,x,x
CCOC(=O)c1sc(NN=C(C(=O)OC)C(=O)OC)c(C(=O)OCC)c1C,0.6,1,17.5,125.8*,0.5,2.3,2.1,25.6,-1.29,-1.19
O=C(Nc1ccc2cn[nH]c2c1)c1c(Cl)cccc1Cl,-0.1,1,1.8,10.3,0.2,-2.8,x,x,x,x
Brc1ccc(-c2csc(/N=C/N3CCCC3)n2)cc1,-3.9,1,x,15.2,1.2,3.3,x,x,x,x
COc1ccc(-c2nn(-c3ccccc3)cc2/C=C/C(=O)N2CCN(c3ccccn3)CC2)cc1,0.4,1,x,32.7,48.0*,-4.5,33.3,21.7,18.1*,4.26
COC(=O)c1sc2cc([N+](=O)[O-])cc(SCC(C)C)c2c1N,0.6,1,14.4,153.8*,61.1*,-3.1,-1.6,22.2,45.8*,112*
COc1ccc([N+](=O)[O-])cc1NC(=O)C(C)Sc1ccc(C)cc1 (configuration not stated),0.1,1,4.0,81.7*,1.7,3.6,5.4,34.6,3.61,3.81
CCN(CC)c1ccc(/C=C2/C(=O)c3ccc(C(=O)O)cc3C2=O)cc1,-0.7,0.1,11.3,+,140.3*,92.4*,-46.1,-162.4,251*,169*
O=C(Nc1nc2ccc([N+](=O)[O-])cc2s1)c1c(F)cccc1F,0.3,1,x,80.4,1.3,3.1,-0.2,30.0,-3.39,-5.69
COc1ccc(-n2c(SCC(=O)Nc3ncc(Cl)cc3Cl)nc3ccccc32)cc1,-1.5,1.1,x,3.7,6.7,-7.5,x,x,x,x
SMILES,DTT redox prof,FLuc stim CS,Measles CPE,ABCG2 inh,ABCB1 inh,FLuc inh counter,ABCB1 confirm,ABCG2 confirm,IgMXP3 autofluor,CCRF autofluor
Cc1ccc(C(=O)Nc2sc3c(c2C#N)CCCCC3)cc1C,1.9,1,17.3,0.0,-0.3,0.6,x,x,x,x
COC(=O)[C@@H]1CC[C@H](C)[C@@H](c2ccc(C)cc2)N1C(=O)c1ccc(/C=N/OCC[C@@H]2C=C[C@H](OC(C)=O)[C@@H](COC(C)=O)O2)cc1,0.0,1,1.8,-3.1,12.3,-2.3,x,x,x,x
O=C(CCNc1ccc(Cl)cc1)c1cccs1,0.4,1,27.7,4.8,0.0,1.2,x,x,x,x
COc1ccc(N2CCN(C(=O)C3CCC(Cn4c(=S)[nH]c5ccccc5c4=O)CC3)CC2)cc1 (configuration not stated),-3.0,1,22.3,33.8,40.9*,-3.5,34.2,23.4,2.06,9.46
CCCCCCc1cc2cc(-c3nnc(-c4ccccc4O)o3)c(=O)oc2cc1O,0.8,1.1,2.2,79.3,48.4*,-6.1,15.0,10.5,116*,111*
Cc1nc2oc3ccc(F)cc3c(=O)c2cc1C(=O)NC(C)(C)C,-0.3,1,x,9.9,1.4,2.8,x,x,x,x

# Screening results deposited in PubChem by several laboratories.
